Source: PubChem BioAssay (SRMLSC)
H69AR growth 86K: proliferation blockers of H69AR lung cancer cells, primary screen, cell-based, human, 86K library. H69AR lung tumor viability, ATP luminescence, 72 h; stronger effect = lower value. viability, % at 10 µM. hit rate 6% among 85,000. AID 598, 2007;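 active = viability at or below 40%; inactive = viability above 40%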;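 note: multidrug resistant small cell line overexpressing MRP-1 efflux transporter; 100% = mean luminescence of untreated control wells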
bCat KO growth: primary screen for growth suppressors in beta-catenin knockout HCT116 cells (colon tumor, human); HCT116 beta-catenin knockout viability, CellTiter-Glo, 60 h; stronger effect = lower value; viability, % at 10 µM; hit rate 1.5% among 140,000; AID 818, 2007;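 active = viability at or under a set limit, the compound median less 4 SD, cut at about 6% in these data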;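 note: 0% = Hyamine 1622 control at 20 µM and 100% = untreated cell control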
Lung fibro prol: antiproliferative effect on LL 47 fibroblasts – human, LL 47 cells, CellTiter-Glo luminescence, primary screen. LL 47 human lung fibroblast viability, ATP luminescence; stronger effect = lower value. viability, % at 10 µM. hit rate 1.1% among 85,000. AID 719, 2007;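 active = viability at or below 50% in the single dose screen; inactive = viability above 50%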;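 note: compound exposure lasted 72 h before the ATP readout; 100% = median luminescence of untreated cell-only wells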
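Benchmarks: Cell-only wells, no compound | Test system: LL 47 human lung fibroblasts, passage 12 or lower | Input: 1,150 cells/well | Measured by: CellTiter-Glo luminescence measuring cellular ATP | Medium: IMEM, 15% FBS supplement | Schedule: Overnight attachment after seeding, then 72 h compound exposure at 37 °C | Doses: Compound addition at 0.1% DMSO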
HUVEC inhibit: inhibitors of HUVEC proliferation, primary screen, cell-based, 384-well; CellTiter-Glo luminescence, 72 h; stronger effect = lower value; viability, % at 10 µM (by protocol); AID 648, 2007; hit rate 1.1% among 86,000;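 active = viability at or below 30%; inactive = viability above 30%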;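 note: 100% = median luminescence of DMSO-only cell control wells on each plate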
PTEN del growth: growth suppression of PTEN-null HCT116, primary screen, cell-based, CellTiter-Glo; AID 827, 2007; viability, % at 10 µM; hit rate 1.2% among 140,000; HCT116 PTEN-null viability, 60 h; stronger effect = lower value;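 active = viability at or below a set limit, 4 SD under the median of all tested compounds, cut at about 3.7% in these data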;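 note: PTEN knockout HCT116 line with beta catenin targeted HCT116 as companion control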
* hit, by the source's call; x = no result given. Only a selection was taken, and hits are over-represented in it overall.

SMILES	H69AR growth 86K	bCat KO growth	Lung fibro prol	HUVEC inhibit	PTEN del growth
CC(C)C(=O)NC(NC(=S)Nc1cccc2cccnc12)C(Cl)(Cl)Cl (stereo not drawn)	x	74.8	x	x	74.1
COc1ccc(Cl)cc1NC(=O)Nc1ccc(Br)cn1	37.7*	75.8	90.8	97.6	68.2
Cc1ccc2nc(N(CCCN(C)C)C(=O)c3ccc4c(c3)CCCC4)sc2c1	x	3.4*	x	x	1.0*
COc1ccccc1Nc1nc(N)nc(-c2oc3ccccc3c2C)n1	62.5	90.7	79.9	94.9	90.5
CCC1CSC(Nc2ccc(C(=O)/C=C/c3ccc(OC)c(OC)c3)cc2)=N1 (stereo not drawn)	x	3.0*	x	x	3.4*
O=C(Nc1ccc2nn(-c3ccccc3)nc2c1)c1ccc(Br)o1	29.6*	74.2	74.1	57.2	93.3
COc1cc2c(cc1NC(=O)c1ccncc1)oc1ccccc12	48.3	82.2	70.9	75.2	89.2
CCCCCCn1c(SCC(=O)Nc2cc(C)on2)nc2ccccc2c1=O	7.0*	32.0	63.9	60.0	83.1
CN=C(Nc1ccccc1)SC1CC(=O)N(c2ccc(C(=O)OC)cc2)C1=O (stereo not drawn)	x	100.2	x	x	77.8
CCn1cc([N+](=O)[O-])c(C(=O)N2N=C(c3cccc4ccccc34)CC2c2ccccc2O)n1 (stereo not drawn)	78.7	3.4*	87.7	77.8	7.2
CCOC(=O)C1=C(O)C(Nc2nc3ccccc3s2)(C(F)(F)F)N=C1C (stereo not drawn)	73.3	66.7	88.2	86.8	61.2
CCN(CC)c1cc(Oc2ccccc2)ncn1	98.4	106.4	95.2	102.2	95.0
COc1ccccc1N1CCN(c2cc(C)nc3nc(C)nn23)CC1	40.0*	86.7	99.3	99.3	91.9
CN1CCN(c2nc(Nc3cccc(C(F)(F)F)c3)nc(N3CCOCC3)n2)CC1	52.8	50.2	x	9.8*	55.2
O=C(CCSc1nc(-c2ccco2)cc(C(F)(F)F)n1)N1CCN(c2ccccc2)CC1	64.0	53.7	95.9	68.2	61.5
O=C(NCC(c1cccs1)N1CCOCC1)c1ccc([N+](=O)[O-])cc1 (stereo not drawn)	x	39.5	x	x	37.2
COc1cc2c(cc1OC)CN(c1nc(CN3CCOCC3)nc3sc4c(c13)CCCC4)CC2	x	29.7	x	x	3.1*
N#C/C(=C/c1ccc(N2CCCCCC2)o1)c1ccc(Cl)cc1	101.1	51.8	48.4*	105.4	64.3
CC(=O)N[C@H]1C[C@@H]1c1ccccc1	91.2	107.7	97.4	97.5	101.8
CCOC(=O)CN1C2=NCCN2c2ccccc21	100.9	98.5	105.1	107.7	111.5
O=C(NC(NC(=S)Nc1c(Cl)cc(Cl)cc1Cl)C(Cl)(Cl)Cl)OCc1ccccc1 (stereo not drawn)	x	5.9*	x	x	5.1
COc1ccccc1S(=O)(=O)Cc1ccc(C(=O)N2CCN(c3ccccc3)CC2)o1	79.5	65.7	94.6	106.5	64.5
CCOC(=O)c1cc(-c2ccccc2)sc1NC(=O)CN1C(=O)NC(CC)(c2ccc(F)cc2)C1=O (stereo not drawn)	x	62.8	x	x	59.9
COc1cc(C2C(C(=O)N3CCOCC3)=C(C)NC3=C2C(=O)CCC3)ccc1OC(C)=O (stereo not drawn)	85.7	97.3	101.6	87.7	111.6
COc1cc(OC)cc(C(=O)Nc2ccccc2NC(C)=O)c1	80.1	107.3	98.1	92.4	92.7
SMILES	H69AR growth 86K	bCat KO growth	Lung fibro prol	HUVEC inhibit	PTEN del growth
CC(C)CNS(=O)(=O)c1ccc(OCC(=O)Nc2ccc(F)cc2F)cc1	105.0	95.7	94.7	91.8	98.8
O=C(Nc1ccccc1)Nc1ccc2snnc2c1	13.2*	52.1	100.9	52.7	65.7
N#CCCn1nnc2ccccc21	85.3	6.0*	99.4	95.6	5.5
COc1cc(/C=C2\CCc3ccccc3C2=O)cc(OC)c1OC	x	2.0*	x	x	1.7*
O=S(=O)(Nc1ccc2c(c1)OCCO2)c1cccc2cccnc12	89.0	70.4	96.2	98.2	70.1
COc1ccc(C2C(C#N)=C(N)N(Nc3ccccc3)C3=C2C(=O)CC(C)(C)C3)cc1C (stereo not drawn)	x	66.0	x	x	58.9
